Screening data (PubChem)
PAD4 inh: blocks human protein arginine deiminase 4 | AID 485272 | recombinant PAD4, RCA probe fluorescence polarization | Q9UM07 | hit rate 0.41% among 330,000 | inhibition, % at 6.36 µM;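 active = percent inhibition above a cutoff equal to the mean of all tested compounds plus 3 SD, cut at about 15% in these data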
Apaf-1 inh: blocks human Apaf-1 apoptosome activity. reconstituted apoptosome caspase-3 activity, DEVD-Rh110 fluorescence. inhibition, % at 20 µM. hit rate 0.71% among 330,000. AID 489030; active = inhibition of at least 40% at 20 µM
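Material: reconstituted apoptosome with Apaf-1, cytochrome c, caspase-9, procaspase-3, dATP. Technique: Rh110 fluorescence intensity. Buffer or medium: pH 7.5 Hepes buffer with CHAPS, BSA, DTT. Times: 30 min plus 50 min, RT.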
Rin1-Abl PPI inh: inhibitors of human Rin1-Abl protein interaction; AID 588664; TR-FRET Rin1/Abl binding, biochemical; P00519+Q13671; hit rate 0.4% among 360,000; inhibition, % at 7.35 µM; in the data active = inhibition above about 5%, passing the limit was not always enough
UBC13 polyUb: inhibitors of human UBC13 polyubiquitin chain formation; hit rate 0.47% among 330,000; P61088; AID 485273; inhibition, % at 20 µM; TR-FRET; in the data active = inhibition above about 45%, passing the limit was not always enough; inconclusive = no clear call, values can overlap the other calls
Target sequence (P61088 whole entry, looked up): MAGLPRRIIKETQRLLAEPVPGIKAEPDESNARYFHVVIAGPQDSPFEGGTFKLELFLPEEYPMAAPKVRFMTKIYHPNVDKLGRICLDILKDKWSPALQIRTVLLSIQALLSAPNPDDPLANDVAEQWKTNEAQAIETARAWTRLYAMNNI
GSTO1 counter: blocks human GSTO1 in RBBP9 counter-screen; P78417; inhibition, % at 5.96 µM; recombinant GSTO1, activity-based probe fluorescence polarization; hit rate 1.1% among 300,000; AID 1974;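 active = inhibition above the campaign mean inhibition plus 3 SD, cut at about 35% in these data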
Target sequence (P78417 whole entry, looked up): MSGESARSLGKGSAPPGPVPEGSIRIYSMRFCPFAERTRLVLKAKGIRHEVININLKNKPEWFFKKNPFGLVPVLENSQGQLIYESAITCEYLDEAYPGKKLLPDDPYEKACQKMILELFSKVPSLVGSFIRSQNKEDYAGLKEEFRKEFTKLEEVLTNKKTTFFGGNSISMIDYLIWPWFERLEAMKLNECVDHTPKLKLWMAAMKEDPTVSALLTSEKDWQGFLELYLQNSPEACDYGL
UBC9 SUMO inh: inhibitors of human SUMOylation (UBC9) | inhibition, % at 35 µM | hit rate 0.36% among 290,000 | HTRF SUMOylation assay, SAE1/SAE2 + UBC9, in vitro; in the data active = inhibition above about 50%, passing the limit was not always enough; inconclusive = no clear call, values can overlap the other calls
Target sequence (P63279 whole entry, looked up): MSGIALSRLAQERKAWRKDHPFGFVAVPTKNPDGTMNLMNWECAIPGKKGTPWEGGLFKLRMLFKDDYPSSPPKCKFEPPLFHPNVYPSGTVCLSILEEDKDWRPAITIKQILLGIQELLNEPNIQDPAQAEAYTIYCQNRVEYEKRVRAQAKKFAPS
GSTO1 inh conf: GSTO1 (human) inhibition, confirmation; hit rate 54% among 2,400; recombinant GSTO1, probe fluorescence polarization; inhibition, % at 5.96 µM; shares compounds with GSTO1 counter; AID 2176;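 active = inhibition above the primary screen's cutoff, its mean inhibition plus 3 SD, cut at about 35% in these data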;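 note: loss of polarization as inhibitors block binding of rhodamine sulfonate ester activity probe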
GSTO1 recomb ABPP: GSTO1 (human) inhibition by gel ABPP; shares compounds with GSTO1 counter; inhibition, % at 1 µM; recombinant GSTO1, gel ABPP SE-Rh probe fluorescence; AID 463110; hit rate 30% among 130;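 active = inhibition of the enzyme GSTO1 above about 75%, limit read from the data; inactive = inhibition below that limit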
Numbers stand for hits; - = inactive; ? = inconclusive; . = no result given. An excerpt weighted towards active compounds, which were near 2.2% of everything screened.

SMILES | PAD4 inh | Apaf-1 inh | Rin1-Abl PPI inh | UBC13 polyUb | GSTO1 counter | UBC9 SUMO inh | GSTO1 inh conf | others
O=C(c1[nH]ncc1-c1cccc(Br)c1)C1CO1 (centres undefined) | - | - | - | - | 82 | - | 90 | GSTO1 recomb ABPP=-
Cc1ccc(S(=O)(=O)c2c(N)n(CCCO)c3nc4ccccc4nc23)cc1 | - | - | - | - | 60 | - | -
CCc1ccc(/C=C2\SC(=S)N(CCCC(=O)NCCCN3CCOCC3)C2=O)cc1 | . | . | - | . | . | . | .
CN1N=C2c3ccccc3CCCC2C1c1ccc(F)cc1 (centres undefined) | - | - | - | - | - | - | .
O=C1/C(=C/c2cccnc2)SC(=S)N1Nc1ccccc1 | - | - | - | - | 52 | - | -
CC(C)NC(=O)CN1CCN(C(=O)CCl)CC1 | - | - | - | - | 38 | - | 58 | GSTO1 recomb ABPP=-
CCOc1ccc(-c2nc(CCl)cs2)cc1 | - | - | - | - | 79 | - | 93 | GSTO1 recomb ABPP=-
Cc1ccc(N(C(=O)CNC(=O)c2ccco2)C(C(=O)NC2CCCCC2)c2cccnc2)cc1C (centres undefined) | - | - | - | - | - | - | .
COc1cccc(NC(=O)C(OC(=O)c2cnc(C)cn2)c2ccccc2)c1 (centres undefined) | - | - | - | - | - | . | .
Nc1c(C(=O)OCC2CCCO2)c2nc3ccccc3nc2n1C1CCCCC1 (centres undefined) | - | - | - | - | 67 | - | -
O=C1NN(c2ccccc2)C(=O)/C1=C\c1coc2ccc(O)cc2c1=O | - | - | - | - | 50 | - | 36
CCOc1ccc(/C(O)=C2/C(=O)C(=O)N(c3cc(C)on3)C2c2ccc(C(=O)OC)cc2)cc1 (centres undefined) | - | - | - | - | 44 | - | -
Cc1ccc(NC2=CC(=O)C(=O)c3ccccc32)cc1 | 39 | 87 | - | - | 77 | - | 73
COc1ccc(N=Nc2ccc(O)c3ncccc23)cc1 | - | - | - | - | - | - | .
O=C(O)C1=NN(c2ccccc2)C(=O)C1 | - | - | - | - | 48 | - | -
O=C(O)c1ccc(N/N=C/C(Br)=C/c2ccccc2)cc1 | - | - | - | - | 64 | - | 65
Cc1cc(C)c2cc(C(=O)N3CCN(c4ncccc4C(F)(F)F)CC3)[nH]c2c1 | - | - | - | - | - | - | .
C(=N\Nc1cc(N2CCCCC2)ncn1)/c1ccco1 | - | - | - | - | - | - | .
O=C1NN(c2ccccc2)C(=O)/C1=C/c1cccs1 | - | - | . | - | 63 | - | -
O=C(CCl)Nc1cccc(S(=O)(=O)NC2=NCCC2)c1 | - | - | - | - | 99 | - | 99
CCOC(=O)c1nc(N/N=C/c2ccccc2)sc1Br | - | - | - | - | 51 | - | -
CCCc1cc(=O)[nH]c(SCC(=O)Nc2ccc(OC)c(S(=O)(=O)N3CCCCC3)c2)n1 | - | - | - | - | . | . | .
CC(C)N(CCNC(=O)c1ccc(CS(=O)(=O)c2c(Cl)cccc2Cl)o1)Cc1ccccc1 | - | - | - | - | - | - | .
CC(C)(C)OC(=O)NCCCCCNC(=O)c1ncn(Cc2ccccc2)c1C(=O)NCCCCCNC(=O)OC(C)(C)C | - | - | - | - | . | . | .
Cc1ccc(S(=O)(=O)N2CCCC(C(=O)NC3CC3)C2)cc1 (centres undefined) | - | - | - | - | - | - | .
SMILES | PAD4 inh | Apaf-1 inh | Rin1-Abl PPI inh | UBC13 polyUb | GSTO1 counter | UBC9 SUMO inh | GSTO1 inh conf | others
Cc1cc(C(=O)COc2ccccc2C(N)=O)c(C)n1C | - | - | - | - | - | - | .
ClC(Cl)(Cl)c1nc2ccccc2n2nncc12 | - | - | - | - | 64 | - | 52
CC(NCc1cccc(OCc2ccccc2)c1)C(O)c1ccccc1 (centres undefined) | - | - | - | - | - | - | .
O=C(Nc1nnc([C@@H]2C[C@H](O)[C@@H](CO)O2)s1)NC1CCCCC1 | . | . | - | . | . | . | .
O=S(=O)(O)c1cc(O)ccc1O | - | - | - | - | - | . | .
CCCCC1=CC2=CC(=O)C(C)(OC(=O)CC)C(=O)C2=CN1CCc1ccccn1 (centres undefined) | - | - | - | - | - | - | .
O=C(Cn1nc(Br)nc1Br)c1ccccc1 | - | - | - | - | - | - | .
CC(C)[C@H](NC(=O)N1c2ccccc2NC(=O)[C@@H]1C(C)C)C(=O)N[C@H](Cc1ccccc1)C(=O)O | - | - | - | - | - | - | .
COC/C=C/C1=CC2=CC(=O)C(C)(OC(=O)c3cnc4ccccc4n3)C(=O)C2=CN1CCc1c[nH]c2ccccc12 (centres undefined) | - | - | . | - | 45 | . | -
O=C(Nc1ccc(F)c(Cl)c1)NC1CC1 | - | - | - | - | - | - | .
CN(C)c1ccc(CC2C(=O)Nc3ccccc32)cc1 (centres undefined) | - | - | - | - | 48 | - | -
CCCCn1c(N)c(N(CCOC)C(=O)COC(=O)COc2ccccc2C#N)c(=O)[nH]c1=O | - | - | - | - | - | . | .
O=C(O)C1Nc2ccc(Br)cc2C2C=CCC12 (centres undefined) | - | - | 6.2 | - | 51 | - | 49
COC(=O)C1CCN(C(=O)COc2ccc(N(C)S(=O)(=O)c3ccc(C)cc3)cc2)CC1 | - | - | - | - | . | . | .
COc1ccc(-c2noc(N3CCC(C(=O)Nc4ccc(F)cc4)CC3)n2)cc1 | - | - | - | - | - | - | .
COC(=O)c1c(NC(=O)c2cccc(N3C(=O)CCC3=O)c2)sc2c1CCN(C(C)=O)C2 | - | - | - | - | - | - | .
COc1ccc2c(c1)c1nc3n(c(=O)c1n2CC(=O)Nc1cc(C)[nH]n1)CCS3 | - | - | . | - | 92 | - | -
Cc1ccc(C2NC(=O)CCC2[N+](=O)[O-])cc1 (centres undefined) | - | - | - | - | - | - | .
CN(C(=O)c1ccc(NC(=O)Cc2ccc(NC(=O)C3CCN(C(=O)CCc4ccccc4)CC3)cc2)cc1)C1CCCC1 | . | . | - | . | . | . | .
Cc1ccc(N(C(=O)CCl)C(C(=O)NC2CCCCC2)c2cccnc2)cc1C (centres undefined) | - | . | . | . | 99 | - | 92 | GSTO1 recomb ABPP=-
COc1cc(CNc2ccc(N3CCCC3)cc2)cc(Cl)c1OC | - | - | - | - | 59 | - | 57
Cc1ccccc1S(=O)(=O)NC(=O)C1(C)CCN1C(=O)C1CCCCC1 (centres undefined) | . | . | - | . | . | . | .
